This is an account of results in PMC3763817 (Chemistry & biology, 2013).

Data set [1] relates to wt Siah1. As to the kind of experiment: MALDI-TOF MS of covalent modification, wt Siah1. Format: binding. The settings on record: protein incubated with peptide in 0.5x PBS (Figures 2e, 3d). The method in brief:
(§1)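 Siah1 residues 81-282 (wild type or T156C mutant) from pET15b expression, incubated with peptide in 0.5x PBS. Equal volumes of sample and sinapic acid matrix (20 mg/ml in 50% acetonitrile-0.1% TFA) were co-crystallised on target and air-dried 5 min. Controls were buffer-only and protein spectra. Peaks were picked by centroid mass find (S/N threshold 5, peak width 40 m/z, 80% height, Top Hat baseline subtraction).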

Data set [2] relates to Siah1 T156C. Nature of the data set: MALDI-TOF MS of covalent modification, Siah1 T156C. In kind it is binding. The settings on record: protein incubated with peptide in 0.5x PBS (Figure 2d). The method in brief: as §1
For data set [3], the system named is T156C Siah1. As to the kind of experiment: X-ray crystal structure of BI-117C3/T156C Siah1 complex. Format: binding. To be noted: crystal structure at 2.8 Å, judged by refined atomic B-factors. The method in brief:
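Siah1 residues 81–282 with T156C mutation, purified by a published method, mixed with 2-fold excess test peptide at 4 °C for 16–18 h. Doubly peptide-bound dimer isolated by anion exchange. Sitting-drop vapour-diffusion crystals grown over 60–65% MPD, 100 mM N,N-bis(2-hydroxyethyl)glycine pH 9.0. Synchrotron data; molecular replacement using a refined covalent peptide–Siah1 dimer as search model.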

Data set [4] deals with T1, his6-Siah1 (aa 81-282) (Homo sapiens, UniProt Q8IUQ4).
T1 sequence (Q8IUQ4 81-282): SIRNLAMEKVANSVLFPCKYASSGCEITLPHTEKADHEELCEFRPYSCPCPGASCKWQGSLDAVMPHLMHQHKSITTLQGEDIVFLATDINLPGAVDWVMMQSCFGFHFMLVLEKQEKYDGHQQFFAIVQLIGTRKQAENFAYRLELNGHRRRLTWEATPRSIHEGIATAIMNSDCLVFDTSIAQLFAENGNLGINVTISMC
Nature of the data set: DELFIA displacement of biotin-PHYL, wild type Siah. In kind it is binding.

Data set [5] deals with T2, his6-Siah1 T156C (aa 81-282) (Homo sapiens, UniProt Q8IUQ4, T156C).
T2 sequence (Q8IUQ4 81-282 T156C): T1 sequence (Q8IUQ4 81-282) with T76C
Nature of the data set: DELFIA displacement of biotin-PHYL, mutant T156C Siah. Format: binding.

Data set [6] relates to substrate-binding domain of Siah. The settings on record: ref House et al., 2003, 2006; cited from earlier work.
Data set [7] concerns the molecule itself. As to the kind of experiment: crystal structure.
The target of data set [8] is T3, his6-Siah1 (aa 81-282) (UniProt Q8IUQ4 81-282).
T3 sequence (looked up): T1 sequence (Q8IUQ4 81-282)
Nature of the data set: DELFIA displacement assay.

Data set [9] concerns the target T4, his6-Siah1 T156C (aa 81-282) (UniProt Q8IUQ4 81-282, T156C).
T4 sequence (looked up): T1 sequence (Q8IUQ4 81-282) with T76C
Nature of the data set: DELFIA displacement assay.

For data set [10], the target named is T4, his6-Siah1 T156C (aa 81-282). Nature of the data set: DELFIA displacement assay. This is another data set of the same source.

Changes are numbered by the printed parent chain. Names may count otherwise. Square brackets hold non-standard residues; d marks the D form. Ends that are not written are not given here. Peptide text beside a SMILES is read from it. * marks the point of attachment. Biotin = O=C1N[C@H]2[C@H](CS[C@H]2CCCCC(=O)*)N1; lc = a hydrocarbon chain of 6 methylene groups; Abu = CC[C@H](N)C(=O)O; Dap = NC[C@H](N)C(=O)O; Acryloyl = C=CC(=O)*

On to `C=CC(=O)NCCCC[C@H](NC(=O)[C@@H]1CCCN1C(=O)[C@H](CCCNC(=N)N)NC(=O)[C@@H](NC(=O)[C@H](CCSC)NC(=O)[C@H](C)NC(=O)[C@@H](NC(=O)[C@@H]1CCCN1C(=O)[C@H](CCCNC(=N)N)NC(=O)[C@H](CC(C)C)NC(=O)[C@H](CCCCN)NC(C)=O)C(C)C)C(C)C)C(=O)N[C@H](C(=O)N[C@@H](CCCNC(=N)N)C(N)=O)C(C)C` [BI-107F7] (Ac-KLRPVAMVRPK(Acryloyl)VR-NH2), for which, in [1], the “Covalent modification of wt Siah1 by MALDI-TOF mass spectrometry” value is given as “confirmed the formation of the covalent complex”.

`C=CC(=O)NC[C@H](NC(=O)[C@@H](NC(=O)[C@@H]1CCCN1C(=O)[C@H](CCCNC(=N)N)NC(=O)[C@H](CC(C)C)NC(=O)[C@H](CCCCN)NC(C)=O)C(C)C)C(=O)N[C@@H](CCSC)C(=O)N[C@H](C(=O)N[C@@H](CCCNC(=N)N)C(=O)N1CCC[C@H]1C(=O)N[C@@H](Cc1c[nH]c2ccccc12)C(=O)N[C@H](C(=O)N[C@@H](CCCNC(=N)N)C(N)=O)C(C)C)C(C)C` [BI-117C3] (Ac-KLRPV[Dap](Acryloyl)MVRPWVR-NH2): the “Covalent modification of Siah1 T156C by MALDI-TOF mass spectrometry” value in data set [2] is reported as “expected mass increase”. For the same molecule, in [1], the “Covalent modification of wt Siah1 by MALDI-TOF mass spectrometry” value was “unable to covalently modify wt Siah1”. Moreover, in [3], the “Efficiency of covalent thioether bond formation to Cys156” value was ~ 100%.

As usually defined, the IC50 is the midpoint of a concentration-inhibition curve. With Ac-KLRPVAMVRPTVR-NH2 [BI-107D1], the IC50 in [4] and in [5] was 1000 nM in each case.

For Ac-QQERTKLRPVAMVRPTVRVQPQL-NH2 [PHYL], in data set [6], the “Affinity for the substrate-binding domain of Siah” value is “low micromolar affinity”.

Turning to “Ac-RQIKIWFQNRRMKWKKPPPPPPPPPPQQERTKLRPVAMVRPTVRVQPQL-NH2 [PEN-P10-PHYL, reference compound]”, the IC50 in [4] is 1000 nM.

B1: Siah1 81-282 (wild-type) (domain or fragment, UniProt Q8IUQ4 81-282, looked up)
chain: T1 sequence (Q8IUQ4 81-282)
Turning to B1, the binding result in data set [7] is listed as “binds”.

B2: Siah1 81-282 (T156C mutant), for crystallographic studies (domain or fragment, UniProt Q8IUQ4 81-282, looked up)
chain: T1 sequence (Q8IUQ4 81-282) with T76C
Consider B2, for which the binding result in data set [7] is listed as “binds”.

B3: BI-107E1 (Ac-KLRPVεMVRPTVR-NH2) (peptide)
chain: Ac-KLRPV[Abu]MVRPTVR-NH2
Take B3: the IC50 in data set [8] and in data set [9] was 2000 nM each time.

B4: PHYL (Ac-QQERTKLRPVAMVRPTVRVQPQL-NH2) (peptide)
peptide: Ac-QQERTKLRPVAMVRPTVRVQPQL-NH2
For the molecule B4, in data set [8], the IC50 worked out at 500 nM.

B5: BI-107D1 (Ac-KLRPVAMVRPTVR-NH2) (peptide)
peptide: Ac-KLRPVAMVRPTVR-NH2
In the case of B5, the IC50 in [8] and in data set [9] was 1000 nM throughout.

B6: BI-107E12 (Ac-KLRPVAMVRPMVR-NH2) (peptide)
peptide: Ac-KLRPVAMVRPMVR-NH2
As to B6, in data set [9], the IC50 was 900 nM.

B7: BI-107F1 (Ac-KLRPVAMVRPWVR-NH2) (peptide)
peptide: Ac-KLRPVAMVRPWVR-NH2
As to B7, in data set [9], the IC50 turned out to be 400 nM.

B8: BI-117C3 (Ac-KLRPVδMVRPWVR-NH2) (peptide)
chain: Ac-KLRPV[Dap](Acryloyl)MVRPWVR-NH2
SMILES: C=CC(=O)NC[C@H](NC(=O)[C@@H](NC(=O)[C@@H]1CCCN1C(=O)[C@H](CCCNC(=N)N)NC(=O)[C@H](CC(C)C)NC(=O)[C@H](CCCCN)NC(C)=O)C(C)C)C(=O)N[C@@H](CCSC)C(=O)N[C@H](C(=O)N[C@@H](CCCNC(=N)N)C(=O)N1CCC[C@H]1C(=O)N[C@@H](Cc1c[nH]c2ccccc12)C(=O)N[C@H](C(=O)N[C@@H](CCCNC(=N)N)C(N)=O)C(C)C)C(C)C
On to B8, for which the figures for the IC50 in [8] and in [9] were greater than 100000 nM and 6 nM, respectively.

B9: biotin-PHYL (biotin-lc-QQERTKLRPVAMVRPTVRVQPQL) (peptide)
peptide: {Biotin-lc}-QQERTKLRPVAMVRPTVRVQPQL
Regarding B9, the binding result in [10] is listed as “binds”.

B10: BI-107F7 (Ac-KLRPVAMVRPαVR-NH2) (peptide)
chain: Ac-KLRPVAMVRPK(Acryloyl)VR-NH2
In data set [8], B10 showed an IC50 of 100 nM.
